Data on nine compounds can be found in ChEMBL document CHEMBL5523688, “Selective targeting of human TET1 by cyclic peptide inhibitors: Insights from biochemical profiling” (Bioorg Med Chem, 2024).

SMILES strings stand for the structures. The source made the active and inactive calls. No cut-off for these calls is given here.

Assay [1] deals with T1, Methylcytosine dioxygenase TET1 (Homo sapiens, UniProt Q8NFU7). In words: Inhibition of FLAG-tagged human TET1 catalytic domain (E1418 to V2136 residues) expressed in doxycycline induced human U2OS cells assessed as reduction in 5-hydroxymethylcytosine level at 30 to 100 uM incubated for 24 hrs by immunofluorescence assay. Particulars: dose 30-100 µM. It counts as cell-based. In short, it runs like this: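 U2OS cells stably carrying dox-inducible FLAG-tagged TET1 catalytic domain were seeded at 5,000/well in DMEM with Tet-approved FBS (10%), penicillin/streptomycin and L-glutamine, then held 4 h at 37 °C. Induction used doxycycline 1 μg/mL alongside compound (1% DMSO final) for 24 h. Cells were fixed, permeabilised, blocked, immunostained (rabbit polyclonal oxidised-cytosine antibody 1:500, anti-FLAG 1:1000, 16 h) and DAPI-counterstained. Mean staining intensity of FLAG-TET1 cells was imaged.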

Assay [2] has as its target Methylcytosine dioxygenase TET2 (Homo sapiens, UniProt Q6N021). In words: Inhibition of N-terminal His-tagged recombinant human TET2 catalytic domain LCIdel mutant (D1129 to G1936 residues with Y1481 to N1843 replaced by 3 x GGGGS linker) expressed in Escherichia coli BL21 (DE3) using 5-methylcytosine as substrate preincubated for 10 mins followed by substrate and DNA-cofactor addition measured after 10 mins by Alphascreen assay.

The target of assay [3] is T2, Methylcytosine dioxygenase TET3 (Homo sapiens, UniProt O43151). Kind of assay: Inhibition of recombinant human TET3 catalytic domain (E824 to I1795 residues) expressed in baculovirus infected Sf9 cells using 5-methylcytosine as substrate preincubated for 10 mins followed by substrate and DNA-cofactor addition measured after 10 mins by Alphascreen assay. In general terms: Alpha assays give light when donor and acceptor beads are brought close together.

The target of assay [4] is T1, Methylcytosine dioxygenase TET1. Kind of assay: Inhibition of N-terminal 3xFlag-tagged recombinant human TET1 catalytic domain (E1418 to V2136 residues) expressed in baculovirus infected Sf9 cells using 5-methylcytosine as substrate preincubated for 10 mins followed by substrate and DNA-cofactor addition measured after 30 mins by Alphascreen assay. In short, it runs like this: (§1)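 TET1 catalytic domain (E1418–V2136, Sf9 baculovirus) at 2 nM was preincubated 10 min with inhibitor (1% DMSO) in HEPES 50 mM pH 7.3, 150 mM NaCl, 0.1% BSA, 0.01% Tween-20. Reaction was started with ascorbate 200 µM, Fe(II) 20 µM, 2OG 20 µM and 5mC ssDNA 10 nM, run 30 min, then EDTA-quenched. Anti-5hmC antibody with AlphaScreen beads, 45–60 min, luminescence read. Three independent replicates.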

Assay [5] has the same target. Kind of assay: Inhibition of FLAG-tagged human TET1 catalytic domain (E1418 to V2136 residues) expressed in doxycycline induced human U2OS cells assessed as reduction in 5-hydroxymethylcytosine level at 50 to 100 uM incubated for 24 hrs by immunofluorescence assay. Format: cell-based. Particulars: dose 50-100 µM. The gist of the method:
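U2OS cells stably carrying dox-inducible FLAG-tagged TET1 catalytic domain (E1418–V2136), 5,000/well, seeded 4 h at 37 °C in DMEM with Tet-approved 10% FBS, pen/strep and L-glutamine. Doxycycline 1 µg/mL induction plus compound dosing (1% DMSO final) for 24 h. After fixation, cells were co-stained with anti-5hmC and anti-FLAG antibodies plus DAPI, then imaged. Read-out was mean 5hmC fluorescence in FLAG-positive cells.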

A short description of assay [6]: Selectivity ratio of pIC50 for inhibition of N-terminal 3xFlag-tagged recombinant human TET1 catalytic domain (E1418 to V2136 residues) expressed in baculovirus infected Sf9 cells to pIC50 for inhibition of recombinant human TET3 catalytic domain (E824 to I1795 residues) expressed in baculovirus infected Sf9 cells.
The target of assay [7] is T2, Methylcytosine dioxygenase TET3. In words: Inhibition of recombinant human TET3 catalytic domain (E824 to I1795 residues) expressed in baculovirus infected Sf9 cells using 5-methylcytosine as substrate assessed as change in pIC50 preincubated for 10 mins followed by substrate and DNA-cofactor addition measured after 10 mins by Alphascreen assay. Particulars: time 20.0 min.

Assay [8] has as its system Methylcytosine dioxygenase TET2 (Homo sapiens), Q6N021 [UNDEFINED MUTATION]. Particulars: time 20.0 min.
For assay [9], the target named is T1, Methylcytosine dioxygenase TET1. In words: Inhibition of N-terminal 3xFlag-tagged recombinant human TET1 catalytic domain (E1418 to V2136 residues) expressed in baculovirus infected Sf9 cells using 5-methylcytosine as substrate assessed as change in pIC50 preincubated for 10 mins followed by substrate and DNA-cofactor addition measured after 30 mins by Alphascreen assay. Particulars: time 40.0 min. The gist of the method:
as §1

T1 sequence (Q8NFU7 whole entry, the tested form may be a part): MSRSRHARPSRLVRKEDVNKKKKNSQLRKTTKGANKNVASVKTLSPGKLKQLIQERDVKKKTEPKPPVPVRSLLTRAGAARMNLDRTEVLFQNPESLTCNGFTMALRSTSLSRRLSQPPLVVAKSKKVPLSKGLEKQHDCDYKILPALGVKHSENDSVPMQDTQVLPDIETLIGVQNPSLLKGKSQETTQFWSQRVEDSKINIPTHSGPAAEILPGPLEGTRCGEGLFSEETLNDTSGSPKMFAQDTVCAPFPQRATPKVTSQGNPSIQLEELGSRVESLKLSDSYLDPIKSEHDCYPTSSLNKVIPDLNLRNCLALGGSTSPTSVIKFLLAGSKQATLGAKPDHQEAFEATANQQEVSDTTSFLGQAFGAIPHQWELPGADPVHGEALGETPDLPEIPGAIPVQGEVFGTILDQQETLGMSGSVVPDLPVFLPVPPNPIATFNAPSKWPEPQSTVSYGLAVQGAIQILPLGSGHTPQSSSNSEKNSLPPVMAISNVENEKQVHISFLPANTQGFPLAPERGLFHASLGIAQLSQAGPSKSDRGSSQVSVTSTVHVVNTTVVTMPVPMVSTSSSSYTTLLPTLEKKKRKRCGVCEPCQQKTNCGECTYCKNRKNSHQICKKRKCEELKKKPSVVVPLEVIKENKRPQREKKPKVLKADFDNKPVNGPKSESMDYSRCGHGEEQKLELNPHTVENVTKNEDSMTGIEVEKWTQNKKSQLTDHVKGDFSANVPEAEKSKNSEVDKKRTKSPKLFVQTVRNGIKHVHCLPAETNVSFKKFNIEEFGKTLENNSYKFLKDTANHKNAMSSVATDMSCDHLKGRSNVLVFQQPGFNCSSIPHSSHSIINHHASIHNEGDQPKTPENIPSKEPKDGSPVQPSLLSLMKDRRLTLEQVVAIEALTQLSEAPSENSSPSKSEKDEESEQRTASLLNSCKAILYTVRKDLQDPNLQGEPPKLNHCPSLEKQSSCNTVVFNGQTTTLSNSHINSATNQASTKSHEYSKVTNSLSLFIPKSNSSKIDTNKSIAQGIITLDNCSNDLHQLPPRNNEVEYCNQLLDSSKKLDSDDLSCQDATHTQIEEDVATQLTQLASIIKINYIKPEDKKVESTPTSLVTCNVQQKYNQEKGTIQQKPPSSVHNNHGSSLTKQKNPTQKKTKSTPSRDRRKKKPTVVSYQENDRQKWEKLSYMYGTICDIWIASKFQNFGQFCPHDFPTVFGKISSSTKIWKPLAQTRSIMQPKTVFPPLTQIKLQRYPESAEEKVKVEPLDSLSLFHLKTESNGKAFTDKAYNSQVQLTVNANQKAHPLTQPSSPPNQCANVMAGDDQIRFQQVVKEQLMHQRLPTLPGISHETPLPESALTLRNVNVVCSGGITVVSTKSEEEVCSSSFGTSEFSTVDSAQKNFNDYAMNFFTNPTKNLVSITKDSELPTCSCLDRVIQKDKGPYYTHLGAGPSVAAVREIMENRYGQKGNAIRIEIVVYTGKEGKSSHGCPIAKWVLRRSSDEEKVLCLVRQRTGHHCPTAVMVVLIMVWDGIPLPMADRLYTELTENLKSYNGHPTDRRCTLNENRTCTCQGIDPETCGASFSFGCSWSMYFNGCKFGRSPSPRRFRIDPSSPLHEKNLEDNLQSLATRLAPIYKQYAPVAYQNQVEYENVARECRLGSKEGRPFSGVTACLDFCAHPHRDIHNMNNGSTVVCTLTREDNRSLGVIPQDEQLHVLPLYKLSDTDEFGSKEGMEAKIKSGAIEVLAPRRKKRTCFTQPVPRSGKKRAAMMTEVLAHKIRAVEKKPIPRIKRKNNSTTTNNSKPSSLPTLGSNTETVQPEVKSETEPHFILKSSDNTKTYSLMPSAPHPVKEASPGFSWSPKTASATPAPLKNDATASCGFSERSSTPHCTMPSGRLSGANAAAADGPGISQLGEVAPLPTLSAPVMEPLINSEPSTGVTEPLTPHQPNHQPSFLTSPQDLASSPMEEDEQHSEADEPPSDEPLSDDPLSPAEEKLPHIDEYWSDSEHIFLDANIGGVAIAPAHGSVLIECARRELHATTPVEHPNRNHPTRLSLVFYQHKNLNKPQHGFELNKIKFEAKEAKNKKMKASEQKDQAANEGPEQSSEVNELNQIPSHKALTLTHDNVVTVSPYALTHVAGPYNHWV
T2 sequence (O43151 whole entry, the tested form may be a part): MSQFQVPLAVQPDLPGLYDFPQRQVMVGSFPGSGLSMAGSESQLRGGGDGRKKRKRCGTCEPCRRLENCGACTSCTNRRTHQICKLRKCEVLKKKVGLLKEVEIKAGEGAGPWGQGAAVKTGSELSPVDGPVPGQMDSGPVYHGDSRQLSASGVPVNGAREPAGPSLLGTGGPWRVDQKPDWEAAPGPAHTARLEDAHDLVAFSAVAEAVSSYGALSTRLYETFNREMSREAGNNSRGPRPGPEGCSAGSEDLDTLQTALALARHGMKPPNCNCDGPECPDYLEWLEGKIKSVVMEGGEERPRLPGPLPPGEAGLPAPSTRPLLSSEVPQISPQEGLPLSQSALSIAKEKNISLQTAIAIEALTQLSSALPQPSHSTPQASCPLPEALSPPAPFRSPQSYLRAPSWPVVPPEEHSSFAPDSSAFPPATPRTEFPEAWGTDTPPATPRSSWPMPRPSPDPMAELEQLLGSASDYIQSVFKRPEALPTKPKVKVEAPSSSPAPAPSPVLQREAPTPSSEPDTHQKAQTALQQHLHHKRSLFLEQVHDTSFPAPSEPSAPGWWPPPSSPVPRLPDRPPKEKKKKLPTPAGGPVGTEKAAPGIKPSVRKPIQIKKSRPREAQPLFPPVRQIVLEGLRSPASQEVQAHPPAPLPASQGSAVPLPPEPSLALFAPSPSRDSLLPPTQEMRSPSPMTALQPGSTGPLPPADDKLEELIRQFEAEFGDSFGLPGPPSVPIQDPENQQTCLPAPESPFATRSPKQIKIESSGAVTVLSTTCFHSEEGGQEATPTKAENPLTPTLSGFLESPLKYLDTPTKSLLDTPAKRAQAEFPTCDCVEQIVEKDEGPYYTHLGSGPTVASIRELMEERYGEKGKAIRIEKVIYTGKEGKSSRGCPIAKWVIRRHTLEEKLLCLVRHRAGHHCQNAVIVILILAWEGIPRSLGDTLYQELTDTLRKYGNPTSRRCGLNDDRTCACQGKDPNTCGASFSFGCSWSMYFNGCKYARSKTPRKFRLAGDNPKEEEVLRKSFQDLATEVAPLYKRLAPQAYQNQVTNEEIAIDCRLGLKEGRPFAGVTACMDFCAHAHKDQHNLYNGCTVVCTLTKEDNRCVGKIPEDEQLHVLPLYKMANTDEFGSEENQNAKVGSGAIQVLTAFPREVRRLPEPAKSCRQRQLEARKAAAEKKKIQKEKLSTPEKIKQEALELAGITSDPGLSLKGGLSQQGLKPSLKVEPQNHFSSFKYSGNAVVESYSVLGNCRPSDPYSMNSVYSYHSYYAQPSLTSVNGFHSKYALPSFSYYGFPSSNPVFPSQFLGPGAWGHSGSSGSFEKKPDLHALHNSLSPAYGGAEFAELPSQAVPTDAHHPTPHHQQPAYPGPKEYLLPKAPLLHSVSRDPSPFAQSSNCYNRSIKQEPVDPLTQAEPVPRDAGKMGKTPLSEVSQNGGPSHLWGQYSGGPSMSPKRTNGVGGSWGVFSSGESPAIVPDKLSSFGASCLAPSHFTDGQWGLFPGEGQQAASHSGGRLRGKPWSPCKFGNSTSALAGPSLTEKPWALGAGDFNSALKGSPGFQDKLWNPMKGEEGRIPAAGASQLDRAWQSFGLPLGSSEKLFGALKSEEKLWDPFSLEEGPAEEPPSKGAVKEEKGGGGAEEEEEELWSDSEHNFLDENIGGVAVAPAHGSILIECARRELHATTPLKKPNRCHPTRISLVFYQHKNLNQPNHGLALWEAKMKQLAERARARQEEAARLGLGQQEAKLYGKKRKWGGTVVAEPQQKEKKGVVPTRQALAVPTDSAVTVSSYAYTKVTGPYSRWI

Take `N=C(N)NCCC[C@H](NC(=O)[C@H](CCCNC(=N)N)NC(=O)[C@H](CCCNC(=N)N)NC(=O)[C@H](CCC(N)=O)NC(=O)[C@H](CCCNC(=N)N)NC(=O)[C@H](CCCNC(=N)N)NC(=O)[C@H](CCCCN)NC(=O)[C@H](CCCCN)NC(=O)[C@H](CCCNC(=N)N)NC(=O)CNC(=O)[C@@H](N)Cc1ccc(O)cc1)C(=O)O`: in assay [1], the inhibition result was “Active”. In addition, the pIC50 in assay [2] was 5.39. Moreover, the IC50 in [3] (read-out: pIC50 (converted)) was greater than 100000 nM; in assay [4] (read-out: pIC50 (converted)), 1150 nM.
For `N=C(N)NCCC[C@H](NC(=O)[C@H](CCCNC(=N)N)NC(=O)[C@H](CCCNC(=N)N)NC(=O)[C@H](CCCNC(=N)N)NC(=O)[C@H](CCCNC(=N)N)NC(=O)[C@H](CCCNC(=N)N)NC(=O)[C@H](CCCNC(=N)N)NC(=O)[C@@H](N)CCCNC(=N)N)C(=O)O`, in that order: “Active”, 6.45, greater than 100000 nM and 251 nM.
On to `CC[C@H](C)[C@@H]1NC(=O)[C@H](CC(C)C)NC(=O)[C@@H](Cc2ccc(O)cc2)NC(=O)CSC[C@H](C(=O)N[C@@H](Cc2ccc(O)cc2)C(=O)NCC(=O)N[C@@H](CCCNC(=N)N)C(=O)N[C@@H](CCCCN)C(=O)N[C@@H](CCCCN)C(=O)N[C@@H](CCCNC(=N)N)C(=O)N[C@@H](CCCNC(=N)N)C(=O)N[C@@H](CCC(N)=O)C(=O)N[C@@H](CCCNC(=N)N)C(=O)N[C@@H](CCCNC(=N)N)C(N)=O)NC(=O)[C@H](CO)NC(=O)[C@H](Cc2c[nH]cn2)NC(=O)[C@H](CCC(=O)O)NC(=O)[C@H](Cc2c[nH]c3ccccc23)NC(=O)[C@H](Cc2c[nH]c3ccccc23)NC(=O)[C@H]([C@@H](C)O)NC(=O)[C@H](Cc2ccc(O)cc2)NC(=O)[C@H](Cc2ccc(O)cc2)NC(=O)[C@H](C)NC(=O)[C@H](Cc2ccc(O)cc2)NC1=O`, for which the negative-log IC50 (pIC50) in assay [2] came out at 6.91. Moreover, the IC50 in [3] (read-out: IC50) was greater than 100000 nM; in [3] (read-out: pIC50 (converted)) it was 182 nM; in assay [4] (read-out: IC50) it was 250 nM; in assay [4] (read-out: pIC50 (converted)), 18.2 nM. For the same compound, in assay [5], the inhibition entry was “Active”.
Turning to `CC[C@H](C)[C@@H]1NC(=O)[C@H](CC(C)C)NC(=O)[C@@H](Cc2ccc(O)cc2)NC(=O)CSC[C@@H](C(=O)NCC(=O)N[C@@H](CO)C(=O)NCC(=O)N[C@@H](CO)C(=O)N[C@@H](CC(=O)O)C(=O)N[C@@H](Cc2ccc(O)cc2)C(=O)N[C@@H](CCCCN)C(=O)N[C@@H](CC(=O)O)C(=O)N[C@@H](CC(=O)O)C(=O)N[C@@H](CC(=O)O)C(=O)N[C@@H](CC(=O)O)C(=O)N[C@@H](CCCCN)C(N)=O)NC(=O)[C@H](CO)NC(=O)[C@H](Cc2c[nH]cn2)NC(=O)[C@H](CCC(=O)O)NC(=O)[C@H](Cc2c[nH]c3ccccc23)NC(=O)[C@H](Cc2c[nH]c3ccccc23)NC(=O)[C@H]([C@@H](C)O)NC(=O)[C@H](Cc2ccc(O)cc2)NC(=O)[C@H](Cc2ccc(O)cc2)NC(=O)[C@H](C)NC(=O)[C@H](Cc2ccc(O)cc2)NC1=O`, the pIC50 in [2] stood at 4.59. The Ratio pIC50 in [6] is 58. Moreover, the IC50 in assay [3] (read-out: pIC50 (converted)) was 23400 nM; in assay [4] (read-out: pIC50 (converted)), 407 nM.
`CC[C@H](C)[C@@H]1NC(=O)[C@H](CC(C)C)NC(=O)[C@@H](Cc2ccc(O)cc2)NC(=O)CSC[C@@H](C(N)=O)NC(=O)[C@H](CO)NC(=O)[C@H](Cc2c[nH]cn2)NC(=O)[C@H](CCC(=O)O)NC(=O)[C@H](Cc2c[nH]c3ccccc23)NC(=O)[C@H](Cc2c[nH]c3ccccc23)NC(=O)[C@H]([C@@H](C)O)NC(=O)[C@H](Cc2ccc(O)cc2)NC(=O)[C@H](C)NC(=O)[C@H](C)NC(=O)[C@H](Cc2ccc(O)cc2)NC1=O`: the negative logarithm of the IC50 (pIC50) in [2] was determined as 4.63. Moreover, the deltapIC50 in assay [7] was -0.48; in [8], -0.07; in [9], -0.52. In addition, the IC50 in assay [3] (read-out: pIC50 (converted)) was 16200 nM; in [4] (read-out: pIC50 (converted)), 1100 nM.
For the compound `CC[C@H](C)[C@@H]1NC(=O)[C@H](CC(C)C)NC(=O)[C@@H](Cc2ccc(O)cc2)NC(=O)CSC[C@@H](C(N)=O)NC(=O)[C@H](CO)NC(=O)[C@H](Cc2c[nH]cn2)NC(=O)[C@H](CCC(=O)O)NC(=O)[C@H](Cc2c[nH]c3ccccc23)NC(=O)[C@H](Cc2c[nH]c3ccccc23)NC(=O)[C@H](C)NC(=O)[C@H](Cc2ccc(O)cc2)NC(=O)[C@H](Cc2ccc(O)cc2)NC(=O)[C@H](C)NC(=O)[C@H](Cc2ccc(O)cc2)NC1=O`, the pIC50 in assay [2] came to 4.65. In addition, the deltapIC50 in assay [7] is 0; in assay [8], -0.05; in assay [9] it was -0.94. In addition, the IC50 in [3] (read-out: pIC50 (converted)) is 5250 nM; in assay [4] (read-out: pIC50 (converted)), 2880 nM.
As to `CC[C@H](C)[C@@H]1NC(=O)[C@H](CC(C)C)NC(=O)[C@@H](Cc2ccc(O)cc2)NC(=O)CSC[C@@H](C(N)=O)NC(=O)[C@H](CO)NC(=O)[C@H](Cc2c[nH]cn2)NC(=O)[C@H](C)NC(=O)[C@H](Cc2c[nH]c3ccccc23)NC(=O)[C@H](Cc2c[nH]c3ccccc23)NC(=O)[C@H]([C@@H](C)O)NC(=O)[C@H](Cc2ccc(O)cc2)NC(=O)[C@H](Cc2ccc(O)cc2)NC(=O)[C@H](C)NC(=O)[C@H](Cc2ccc(O)cc2)NC1=O`, in assay [2], the pIC50 was 4.14. Further, the deltapIC50 in assay [7] is less than -1.28; in assay [8], -0.55; in assay [9], -0.72. In addition, the IC50 in [3] (read-out: pIC50 (converted)) was greater than 100000 nM; in [4] (read-out: pIC50 (converted)), 1740 nM.
Consider `CC[C@H](C)[C@@H]1NC(=O)[C@H](CC(C)C)NC(=O)[C@@H](Cc2ccc(O)cc2)NC(=O)CSC[C@@H](C(N)=O)NC(=O)[C@H](CO)NC(=O)[C@H](C)NC(=O)[C@H](CCC(=O)O)NC(=O)[C@H](Cc2c[nH]c3ccccc23)NC(=O)[C@H](Cc2c[nH]c3ccccc23)NC(=O)[C@H]([C@@H](C)O)NC(=O)[C@H](Cc2ccc(O)cc2)NC(=O)[C@H](Cc2ccc(O)cc2)NC(=O)[C@H](C)NC(=O)[C@H](Cc2ccc(O)cc2)NC1=O`, for which the pIC50 in assay [2] was determined as 4.93. Moreover, the deltapIC50 in [7] came out at 0.24; in [8], 0.23; in assay [9], 0.23. Moreover, the figures for the IC50 in assay [3] (read-out: pIC50 (converted)) and in assay [4] (read-out: pIC50 (converted)) were 3090 nM and 195 nM, respectively.
Regarding `CC[C@H](C)[C@@H]1NC(=O)[C@H](CC(C)C)NC(=O)[C@@H](Cc2ccc(O)cc2)NC(=O)CSC[C@@H](C(N)=O)NC(=O)[C@H](CO)NC(=O)[C@H](Cc2c[nH]cn2)NC(=O)[C@H](CCC(=O)O)NC(=O)[C@H](C)NC(=O)[C@H](Cc2c[nH]c3ccccc23)NC(=O)[C@H]([C@@H](C)O)NC(=O)[C@H](Cc2ccc(O)cc2)NC(=O)[C@H](Cc2ccc(O)cc2)NC(=O)[C@H](C)NC(=O)[C@H](Cc2ccc(O)cc2)NC1=O`, the pIC50 in [2] is reported as less than 4. Further, the values for the deltapIC50 in [7], in [8] and in assay [9] were -0.46, less than -0.7 and -1.63, respectively. The IC50 in assay [3] (read-out: pIC50 (converted)) is 15100 nM; in [4] (read-out: pIC50 (converted)) it was 13800 nM.

In general, pIC50 refers to the IC50 on a negative log10 scale, so that one unit is a factor of ten.
